Data set [1] can be described thus: Stability in aqueous solution at pH7.4 after 48 hrs. The data set is classed as physicochemical. Particulars: buffer, pH 7.4, 48 h.
The nature of data set [2]: Stability in presence of alpha-chymotrypsin after 48 hrs. The data set is classed as ADME. The procedure, abridged: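 Digestion with α-chymotrypsin (2 μg/mL final) of 100 μg/mL compound in 100 mM Tris-HCl with 10 mM CaCl2. Aliquots taken at 0, 15, 30, 60, 120, 240 min, 24 and 48 h. Quenched with 10% acetic acid plus atenolol external standard, then quantified by LC-MS/MS in positive MRM mode, in duplicate. Remaining compound expressed relative to enzyme-free control.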

The nature of data set [3]: Hemolytic activity in human RBC assessed as hemolysis at 1000 ug/ml after 1 hr. The data set is classed as ADME, cell-based. To be noted: erythrocyte.
The test system of another data set is Escherichia coli. Nature of the data set: Antimicrobial activity against Escherichia coli ATCC 25922. The data set is classed as functional.

Structures are written as SMILES. Converted amounts (≈) assume the structure as drawn.

As to `N=C(N)NCCC[C@H](NC(=O)C(CN)(CCC1CCCCC1)CCC1CCCCC1)C(N)=O`, in data set [1], the Stability result was “Stable”. Also, the Stability result in data set [2] was “Stable”. Moreover, the Activity result in data set [3] is reported as “Non-toxic”. Besides, in the data set with Escherichia coli, the MBC was found to be 289 µM (≈ 134 µg/mL) and 144 µM (≈ 66.9 µg/mL) was the least that counted as inhibitory (MIC).

These data come from ChEMBL document CHEMBL1156791, “Antimicrobial activity of small beta-peptidomimetics based on the pharmacophore model of short cationic antimicrobial peptides” (J Med Chem, 2010).
